Measured values as given in ChEMBL document CHEMBL1275434, “In vitro evaluation of CBR-2092, a novel rifamycin-quinolone hybrid antibiotic: studies of the mode of action in Staphylococcus aureus” (Antimicrob Agents Chemother, 2008).
Converted amounts (≈) assume the structure as drawn. The source made the active and inactive calls. The calls are words filed in the database; no cut-off is given here.

Columns and labels:
Staphylococcus aureus [1] = experiment: Antimicrobial activity against Staphylococcus aureus CB1884; assay type: functional
Staphylococcus aureus [2] = experiment: Antimicrobial activity against Staphylococcus aureus CB1887 harboring rpoB R484H, L520 deficient gyrA, […], R236 duplicated parC and parC H103Y mutant genes selected after ABT-719 exposure for 20 days; assay type: functional; conditions: CB1887, 480 h
Staphylococcus aureus [3] = experiment: Antimicrobial activity against Staphylococcus aureus CB370 harboring rpoB H481Y mutant gene; assay type: functional
Staphylococcus aureus [4] = experiment: Antimicrobial activity against Staphylococcus aureus CB814 harboring […] and parC S80F mutant genes; assay type: functional
Staphylococcus aureus [5] = experiment: Antimicrobial activity against Staphylococcus aureus CB1952 harboring rpoB S486L, gyrA […], gyrA E88Q, gyrA G532S, parC S80F, parC E84L mutant genes selected after CBR-2092 exposure for 21 days; assay type: functional; conditions: CB1952, 504 h
Staphylococcus aureus [6] = experiment: Antimicrobial activity against Staphylococcus aureus CB815 harboring rpoB H481Y, gyrA […] and parC S80F mutant genes; assay type: functional
Staphylococcus aureus [7] = experiment: Antimicrobial activity against Staphylococcus aureus CB1953 harboring rpoB H481Y, gyrA S84L, gyrA V598I, parC S80F, parC R570H mutant genes selected after CBR-2092 exposure for 7 days; assay type: functional; conditions: CB1953, 168 h
Staphylococcus aureus [8] = experiment: Antimicrobial activity against Staphylococcus aureus CB1954 harboring rpoB H481Y, gyrA S84L, K809 deficient gyrA, parC S80F, parC A523D mutant genes selected after CBR-2092 exposure for 7 days; assay type: functional; conditions: CB1954, 168 h
In short: (§1)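 CLSI broth microdilution MIC in cation-adjusted Mueller-Hinton (MHII) broth supplemented with 0.002% (vol/vol) polysorbate 80, included to limit compound loss to plastic surfaces.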

[9] = Inhibition of Staphylococcus aureus wild-type RNA polymerase RpoB
In short: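 Recombinant S. aureus σA RNA polymerase holoenzyme in a single-round transcription assay using the pGL2B-T7A1-G-less template. The 272-nucleotide G-less RNA product was quantified by gel electrophoresis. IC50 is the concentration halving the product formed without test agent.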

[10] = Inhibition of Staphylococcus aureus RpoB H481Y mutant
In short: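 Recombinant S. aureus σA RNA polymerase holoenzyme carrying RpoB H481Y. Single-round transcription of the pGL2B-T7A1-G-less template. The 272-nt G-less RNA product is quantified by gel electrophoresis. IC50 is the concentration that inhibits 50% of product formed without inhibitor.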

Staphylococcus aureus [11] = experiment: Antimicrobial activity against Staphylococcus aureus CB190 by broth microdilution method; assay type: functional
Staphylococcus aureus [12] = experiment: Antimicrobial activity against Staphylococcus aureus CB811 harboring quinolone-resistant gyrA S84L mutant gene by broth microdilution method; assay type: functional; in short: as §1
Staphylococcus aureus [13] = experiment: Antimicrobial activity against Staphylococcus aureus CB808 harboring quinolone-resistant parC S80F mutant gene by broth microdilution method; assay type: functional; in short: as §1
Staphylococcus aureus [14] = experiment: Antimicrobial activity against Staphylococcus aureus CB814 harboring fluoroquinolone-resistant gyrA S84L and parC S80F mutant genes by broth microdilution method; assay type: functional; in short: as §1
Staphylococcus aureus [15] = experiment: Antimicrobial activity against Staphylococcus aureus CB370 harboring rifampin-resistant rpoB H481Y mutant gene by broth microdilution method; assay type: functional; in short: as §1
Staphylococcus aureus [16] = experiment: Antimicrobial activity against Staphylococcus aureus CB812 harboring rpo B H481Y and gyrA S84L mutant genes by broth microdilution method; assay type: functional; in short: as §1
Staphylococcus aureus [17] = experiment: Inhibition of DNA synthesis in Staphylococcus aureus CB190 assessed as decrease in [methyl-3H]thymidine incorporation at 0.032 ug/ml; assay type: functional, organism-based
Staphylococcus aureus [18] = experiment: Inhibition of RNA synthesis in Staphylococcus aureus CB190 assessed as decrease in [5,6-3H]uridine incorporation at 0.032 ug/ml; assay type: functional, organism-based
Staphylococcus aureus [19] = experiment: Inhibition of protein synthesis in Staphylococcus aureus CB190 assessed as decrease in L-[3,4,5-3H]leucine incorporation at 0.032 ug/ml; assay type: functional, organism-based
Staphylococcus aureus [20] = experiment: Inhibition of cell wall synthesis in Staphylococcus aureus CB190 assessed as decrease in [2,3-3H]D-alanine incorporation at 0.032 ug/ml; assay type: functional, organism-based
Staphylococcus aureus [21] = experiment: Inhibition of DNA synthesis in rifamycin-resistant Staphylococcus aureus CB370 harboring rpoB H481Y mutant gene assessed as [methyl-3H]thymidine incorporation at 0.032 ug/ml; assay type: functional, organism-based
In short: (§2)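 Macromolecular synthesis time course in S. aureus, measuring incorporation of [methyl-3H]thymidine (DNA), [5,6-3H]uridine (RNA) or [2,3-3H]D-alanine (cell wall). At each time point, incorporation is expressed as percent of the DMSO-treated control culture. Incorporation at time zero is set to 100%.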

Staphylococcus aureus [22] = experiment: Inhibition of RNA synthesis in rifamycin-resistant Staphylococcus aureus CB370 harboring rpoB H481Y mutant gene assessed as [5,6-3H]uridine incorporation at 0.032 ug/ml; assay type: functional, organism-based; in short: as §2
Staphylococcus aureus [23] = experiment: Inhibition of protein synthesis in rifamycin-resistant Staphylococcus aureus CB370 harboring rpoB H481Y mutant gene assessed as L-[3,4,5-3H]leucine incorporation at 0.032 ug/ml; assay type: functional, organism-based
In short: (§3)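 Time-course radiolabel incorporation in S. aureus cultures with test agent. Precursors: [methyl-3H]thymidine (DNA), [5,6-3H]uridine (RNA), L-[3,4,5-3H]leucine (protein), [2,3-3H]D-alanine (cell wall). At each time point, incorporation with agent is expressed relative to the DMSO-treated control culture as percent incorporation. Time-zero incorporation is set to 100%.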

Staphylococcus aureus [24] = experiment: Inhibition of cell wall synthesis in rifamycin-resistant Staphylococcus aureus CB370 harboring rpoB H481Y mutant gene assessed as [2,3-3H]D-alanine incorporation at 0.032 ug/ml; assay type: functional, organism-based; in short: as §2
Staphylococcus aureus [25] = experiment: Inhibition of DNA synthesis in quinolone-resistant Staphylococcus aureus CB814 harboring gyrA S84L and parC S80F mutant genes assessed as decrease in [methyl-3H]thymidine incorporation at 0.032 ug/ml; assay type: functional, organism-based; in short: as §2
Staphylococcus aureus [26] = experiment: Inhibition of RNA synthesis in quinolone-resistant Staphylococcus aureus CB814 harboring gyrA S84L and parC S80F mutant genes assessed as decrease in [5,6-3H]uridine incorporation at 0.032 ug/ml; assay type: functional, organism-based; in short: as §2
Staphylococcus aureus [27] = experiment: Inhibition of protein synthesis in quinolone-resistant Staphylococcus aureus CB814 harboring gyrA S84L and parC S80F mutant genes assessed as decrease in L-[3,4,5-3H]leucine incorporation at 0.032 ug/ml; assay type: functional, organism-based; in short: as §3
Staphylococcus aureus [28] = experiment: Inhibition of cell wall synthesis in quinolone-resistant Staphylococcus aureus CB814 harboring gyrA S84L and parC S80F mutant genes assessed as decrease in [2,3-3H]D-alanine incorporation at 0.032 ug/ml; assay type: functional, organism-based; in short: as §2
Staphylococcus aureus [29] = experiment: Antimicrobial activity against rifampin-sensitive Staphylococcus aureus CB190 by broth microdilution method; assay type: functional; in short: as §1
Staphylococcus aureus [30] = experiment: Antimicrobial activity against rifampin-sensitive Staphylococcus aureus CB190 harboring rpoB H481Y mutant gene by broth microdilution method; assay type: functional; in short: as §1
Staphylococcus aureus [31] = experiment: Antimicrobial activity against rifampin-sensitive Staphylococcus aureus CB190 harboring rpoB Q468L mutant gene by broth microdilution method; assay type: functional; in short: as §1
Staphylococcus aureus [32] = experiment: Antimicrobial activity against rifampin-sensitive Staphylococcus aureus CB190 harboring rpoB Q468K mutant gene by broth microdilution method; assay type: functional; in short: as §1
Staphylococcus aureus [33] = experiment: Antimicrobial activity against rifampin-sensitive Staphylococcus aureus CB190 harboring rpo BH481D mutant gene by broth microdilution method; assay type: functional; in short: as §1
Staphylococcus aureus [34] = experiment: Antimicrobial activity against rifampin-sensitive Staphylococcus aureus CB190 harboring rpoB H472 mutant gene by broth microdilution method; assay type: functional; in short: as §1
Staphylococcus aureus [35] = experiment: Antimicrobial activity against rifampin-sensitive Staphylococcus aureus CB190 harboring rpoB D471Y mutant gene by broth microdilution method; assay type: functional; in short: as §1
Staphylococcus aureus [36] = experiment: Antimicrobial activity against rifampin-sensitive Staphylococcus aureus CB190 harboring rpoB E473 mutant gene by broth microdilution method; assay type: functional; in short: as §1
Staphylococcus aureus [37] = experiment: Antimicrobial activity against rifampin-sensitive Staphylococcus aureus CB190 harboring rpoB H481N mutant gene by broth microdilution method; assay type: functional; in short: as §1
Staphylococcus aureus [38] = experiment: Antimicrobial activity against rifampin-sensitive Staphylococcus aureus CB190 harboring rpoB N474K mutant gene by broth microdilution method; assay type: functional; in short: as §1
Staphylococcus aureus [39] = experiment: Antimicrobial activity against rifampin-sensitive Staphylococcus aureus CB190 harboring rpoB A477V mutant gene by broth microdilution method; assay type: functional; in short: as §1
Staphylococcus aureus [40] = experiment: Antimicrobial activity against rifampin-sensitive Staphylococcus aureus CB190 harboring rpoB D471G mutant gene by broth microdilution method; assay type: functional; in short: as §1
Staphylococcus aureus [41] = experiment: Antimicrobial activity against Staphylococcus aureus CB809 harboring rpoB H481Y and parC S80F mutant genes by broth microdilution method
Staphylococcus aureus [42] = experiment: Antimicrobial activity against Staphylococcus aureus CB815 harboring rpoB H481Y, gyrA S84L and parC S80F mutant genes by broth microdilution method
Staphylococcus aureus [43] = experiment: Antimicrobial activity against Staphylococcus aureus CB1947 harboring rpoB H481Y, gyrA S84L, E697 deficient gyrA, parC G167V mutant genes selected after CBR-2092 exposure for 20 days; conditions: CB1947, 480 h

Structure (SMILES): CO[C@H]1/C=C/O[C@@]2(C)Oc3c(C)c(O)c4c(O)c(c(/C=N/N5CCN(C)CC5)c(O)c4c3C2=O)NC(=O)/C(C)=C\C=C\[C@H](C)[C@H](O)[C@@H](C)[C@@H](O)[C@@H](C)[C@H](OC(C)=O)[C@@H]1C [RIFAMPIN]
- MIC (Staphylococcus aureus [1]): > 250 µg/mL
- MIC (Staphylococcus aureus [2]): > 250 µg/mL
- MIC (Staphylococcus aureus [3]): > 250 µg/mL
- MIC (Staphylococcus aureus [4]): 0.008 µg/mL (≈ 0.00972 µM)
- MIC (Staphylococcus aureus [5]): > 250 µg/mL
- MIC (Staphylococcus aureus [6]): > 125 µg/mL
- MIC (Staphylococcus aureus [7]): > 125 µg/mL
- MIC (Staphylococcus aureus [8]): > 125 µg/mL
- IC50 [9]: 15 nM
- IC50 [10]: > 25000 nM
- MIC (Staphylococcus aureus [11]): 0.008 µg/mL (≈ 0.00972 µM)
- MIC (Staphylococcus aureus [12]): 0.008 µg/mL (≈ 0.00972 µM)
- MIC (Staphylococcus aureus [13]): 0.008 µg/mL (≈ 0.00972 µM)
- MIC (Staphylococcus aureus [14]): 0.008 µg/mL (≈ 0.00972 µM)
- MIC (Staphylococcus aureus [15]): > 250 µg/mL
- MIC (Staphylococcus aureus [16]): > 250 µg/mL
- Activity (Staphylococcus aureus [17]): Active
- Activity (Staphylococcus aureus [18]): Active
- Activity (Staphylococcus aureus [19]): Active
- Activity (Staphylococcus aureus [20]): Active
- Activity (Staphylococcus aureus [21]): inactive
- Activity (Staphylococcus aureus [22]): inactive
- Activity (Staphylococcus aureus [23]): inactive
- Activity (Staphylococcus aureus [24]): inactive
- Activity (Staphylococcus aureus [25]): Active
- Activity (Staphylococcus aureus [26]): Active
- Activity (Staphylococcus aureus [27]): Active
- Activity (Staphylococcus aureus [28]): Active
- MIC (Staphylococcus aureus [29]): 0.008 µg/mL (≈ 0.00972 µM)
- MIC (Staphylococcus aureus [30]): > 64 µg/mL
- MIC (Staphylococcus aureus [31]): > 64 µg/mL
- MIC (Staphylococcus aureus [32]): > 64 µg/mL
- MIC (Staphylococcus aureus [33]): > 64 µg/mL
- MIC (Staphylococcus aureus [34]): 32 µg/mL (≈ 38.9 µM)
- MIC (Staphylococcus aureus [35]): 16 µg/mL (≈ 19.4 µM)
- MIC (Staphylococcus aureus [36]): 8 µg/mL (≈ 9.72 µM)
- MIC (Staphylococcus aureus [37]): 2 µg/mL (≈ 2.43 µM)
- MIC (Staphylococcus aureus [38]): 2 µg/mL (≈ 2.43 µM)
- MIC (Staphylococcus aureus [39]): 1 µg/mL (≈ 1.22 µM)
- MIC (Staphylococcus aureus [40]): 0.25 µg/mL (≈ 0.304 µM)
- MIC (Staphylococcus aureus [41]): > 250 µg/mL
- MIC (Staphylococcus aureus [42]): > 250 µg/mL
- MIC (Staphylococcus aureus [43]): > 250 µg/mL

Structure (SMILES): C[C@H]1COc2c(N3CCN(C)CC3)c(F)cc3c(=O)c(C(=O)O)cn1c23.C[C@H]1COc2c(N3CCN(C)CC3)c(F)cc3c(=O)c(C(=O)O)cn1c23.O [LEVOFLOXACIN]
- MIC (Staphylococcus aureus [11]): 0.25 µg/mL
- MIC (Staphylococcus aureus [12]): 0.25 µg/mL
- MIC (Staphylococcus aureus [13]): 1 µg/mL
- MIC (Staphylococcus aureus [14]): 8 µg/mL
- MIC (Staphylococcus aureus [15]): 0.25 µg/mL
- MIC (Staphylococcus aureus [16]): 0.25 µg/mL
- MIC (Staphylococcus aureus [41]): 1 µg/mL
- MIC (Staphylococcus aureus [42]): 8 µg/mL
